Active and inactive are the calls of the source. No cut-off for these calls is given here.
Tests used:
[1] = tested on: Mus musculus; test: Antihyperuricemic activity in fasted Kun Ming mouse assessed as inhibition of potassium oxonate-induced uric acid level in serum at 10 mg/kg qd administered 1 hr post potassium oxonate-challenge for 7 days via oral gavage measured 1 hr post last dose by phosphotungstic acid method relative to vehicle-treated control; format: functional
[2] = tested on: Mus musculus; test: Uricosuric activity in potassium oxonate-induced Kun Ming mouse model of hyperuricemia assessed as increase in uric acid excretion in urine at 10 mg/kg qd administered 1 hr post potassium oxonate-challenge for 7 days via oral gavage measured up to 24 hrs post last dose by phosphotungstic acid method relative to vehicle-treated control; format: functional
[3] = target: T1, Solute carrier family 22 member 12 (Homo sapiens, UniProt Q96S37); test: Inhibition of URAT1 (unknown origin) expressed in HEK293 cells assessed as inhibition of [14C]-uric acid uptake at 100 uM preincubated for 30 mins followed by [14C]-uric acid addition by liquid scintillation counting analysis relative to control; format: cell-based
T1 sequence (Q96S37 whole entry): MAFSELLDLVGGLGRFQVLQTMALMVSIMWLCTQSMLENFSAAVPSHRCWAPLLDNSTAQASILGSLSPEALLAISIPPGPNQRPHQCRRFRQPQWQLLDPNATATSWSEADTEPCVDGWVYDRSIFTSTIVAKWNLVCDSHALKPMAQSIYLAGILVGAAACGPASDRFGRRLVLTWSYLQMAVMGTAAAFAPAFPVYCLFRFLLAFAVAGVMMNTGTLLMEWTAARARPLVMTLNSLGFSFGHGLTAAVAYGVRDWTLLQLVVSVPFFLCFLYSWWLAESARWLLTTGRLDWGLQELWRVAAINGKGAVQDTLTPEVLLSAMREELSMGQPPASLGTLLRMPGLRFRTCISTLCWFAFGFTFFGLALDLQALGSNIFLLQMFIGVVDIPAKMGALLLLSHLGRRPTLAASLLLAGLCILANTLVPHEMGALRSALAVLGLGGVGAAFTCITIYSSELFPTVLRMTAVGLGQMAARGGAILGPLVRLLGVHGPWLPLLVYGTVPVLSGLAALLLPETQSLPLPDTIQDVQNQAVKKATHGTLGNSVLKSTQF

[4] = target: Xanthine dehydrogenase/oxidase (Homo sapiens, UniProt P47989); test: Inhibition of xanthine oxidase (unknown origin) assessed as reduction in uric acid formation preincubated for 5 mins followed by addition of xanthine substrate measured every minute up to 8 mins
[5] = tested on: Mus musculus; test: Antihyperuricemic activity in potassium oxonate-induced Kun Ming mouse model of hyperuricemia assessed as reduction in uric acid level in serum at 10 mg/kg, po qd administered via oral gavage 1 hr post potassium oxonate-challenge for 7 consecutive days by phosphotungstic acid method; format: functional, organism-based
How it was run: (§1)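 Male Kun-Ming mice, 18–22 g, acclimatised one week, food withdrawn 1 h before dosing. Once-daily oral gavage of oxonate 250 mg/kg or 0.5% CMC-Na at 8:00, then test agent in 0.5% CMC-Na at 9:00, for seven days. 24 h urine collected from day six in metabolic cages. Serum taken 1 h after final dose, liver tissue removed. Uric acid measured by phosphotungstic acid method. n = 8.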

[6] = tested on: Mus musculus; test: Antihyperuricemic activity in potassium oxonate-induced Kun Ming mouse model of hyperuricemia assessed as uricosuric activity by measuring increase in urinary uric acid excretion at 10 mg/kg, po qd administered via oral gavage 1 hr post potassium oxonate-challenge for 7 consecutive days measured up to 24 hrs post last dose by phosphotungstic acid method; format: functional, organism-based; how it was run: as §1
[7] = tested on: Mus musculus; test: In vivo inhibition of potassium oxonate-induced hepatic XOD activity in Kun Ming mouse model of hyperuricemia at 10 mg/ kg, po qd administered 1 hr post potassium oxonate-challenge for 7 consecutive days via oral gavage relative to control; format: functional
[8] = tested on: Mus musculus; test: Antihyperuricemic activity in potassium oxonate-induced Kun Ming mouse model of hyperuricemia assessed as oxonate-induced hepatic XOD activity at 10 mg/ kg, po qd administered 1 hr post potassium oxonate-challenge for 7 consecutive days via oral gavage relative to oxonate-treated control; format: functional
[9] = tested on: Mus musculus; test: Antihyperuricemic activity in potassium oxonate-induced Kun Ming mouse model of hyperuricemia assessed as reduction in hepatic uric acid level at 10 mg/kg, po qd administered via oral gavage 1 hr post potassium oxonate-challenge for 7 consecutive days by phosphotungstic acid method; format: functional, organism-based; how it was run: as §1
[10] = Decrease in potassium oxonate-induced renal URAT1 expression in Kun Ming mouse model of hyperuricemia at 10 mg/ kg, po qd administered 1 hr post potassium oxonate-challenge for 7 consecutive days via oral gavage by Western blot method relative to oxonate-treated control; format: functional, organism-based

Chain of Xanthine dehydrogenase/oxidase (P47989 whole entry): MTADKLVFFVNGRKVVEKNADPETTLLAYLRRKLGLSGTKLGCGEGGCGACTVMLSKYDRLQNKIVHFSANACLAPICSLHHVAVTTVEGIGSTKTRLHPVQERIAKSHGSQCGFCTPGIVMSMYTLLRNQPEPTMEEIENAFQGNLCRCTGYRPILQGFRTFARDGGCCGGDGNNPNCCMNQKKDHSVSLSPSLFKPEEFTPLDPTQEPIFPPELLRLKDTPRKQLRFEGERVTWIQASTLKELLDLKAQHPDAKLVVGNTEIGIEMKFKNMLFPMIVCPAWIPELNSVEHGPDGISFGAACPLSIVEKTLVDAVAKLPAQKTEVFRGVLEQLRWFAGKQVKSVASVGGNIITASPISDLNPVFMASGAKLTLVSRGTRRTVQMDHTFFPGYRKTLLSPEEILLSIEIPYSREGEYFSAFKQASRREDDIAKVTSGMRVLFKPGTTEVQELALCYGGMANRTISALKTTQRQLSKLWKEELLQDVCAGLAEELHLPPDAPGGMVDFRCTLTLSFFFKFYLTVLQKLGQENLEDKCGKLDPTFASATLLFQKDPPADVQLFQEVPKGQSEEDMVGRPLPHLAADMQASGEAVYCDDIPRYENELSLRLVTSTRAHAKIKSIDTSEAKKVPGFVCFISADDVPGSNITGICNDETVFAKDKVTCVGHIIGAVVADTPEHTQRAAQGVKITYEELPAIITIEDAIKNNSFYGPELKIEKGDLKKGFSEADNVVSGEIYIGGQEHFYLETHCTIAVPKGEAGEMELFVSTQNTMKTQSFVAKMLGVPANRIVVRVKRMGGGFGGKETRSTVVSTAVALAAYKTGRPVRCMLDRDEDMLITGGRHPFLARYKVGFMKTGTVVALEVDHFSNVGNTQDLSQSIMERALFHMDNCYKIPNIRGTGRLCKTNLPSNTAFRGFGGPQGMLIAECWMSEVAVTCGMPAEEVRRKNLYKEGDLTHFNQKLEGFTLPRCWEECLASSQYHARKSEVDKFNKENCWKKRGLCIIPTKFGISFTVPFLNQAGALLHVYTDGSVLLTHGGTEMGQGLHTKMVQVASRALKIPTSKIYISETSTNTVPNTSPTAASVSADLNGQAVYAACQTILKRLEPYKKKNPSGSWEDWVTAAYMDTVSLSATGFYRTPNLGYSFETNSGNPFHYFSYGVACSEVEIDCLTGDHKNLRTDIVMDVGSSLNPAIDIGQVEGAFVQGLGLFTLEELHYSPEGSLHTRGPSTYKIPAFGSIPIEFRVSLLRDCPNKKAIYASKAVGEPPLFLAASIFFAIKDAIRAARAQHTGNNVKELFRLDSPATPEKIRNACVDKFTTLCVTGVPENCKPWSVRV

IC50 [4] [nM] | Compound | inhibition in vivo at 10 mg/kg [1] [%] | Activity [2] [%] | inhibition at 100 µM [3] [%] | Activity [5] | Activity [6] | inhibition [7] | Activity [8] [%] | Activity [9] | Activity [10]
18.9 | COc1cc(/C=C2\CCC/C(=C\c3cccc(Br)c3)C2=O)cc(OC)c1 | 47.3 | 44.71 | 20.7 | – | – | – | – | – | –
– | COc1cc(/C=C2\CCC/C(=C\c3ccc(N(C)C)cc3)C2=O)cc(OC)c1 | 20.1 | 10.74 | – | – | – | – | – | – | –
– | COc1cc(/C=C2\CCC/C(=C\c3cc(C(C)(C)C)c(O)c(C(C)(C)C)c3)C2=O)cc(OC)c1 | 7.74 | 19.35 | – | – | – | – | – | – | –
– | Oc1ncnc2[nH]ncc12 [ALLOPURINOL] | 118 to 148 | 88.6 | – | Active | Active | Active | 43.4 | Active | –
– | CCc1oc2ccccc2c1C(=O)c1cc(Br)c(O)c(Br)c1 [BENZBROMARONE] | 99.7 | 37.58 | 42.5 | Active | Active | – | 11.3 | Active | Active

Reference: ChEMBL document CHEMBL3868642, “Discovery of novel curcumin derivatives targeting xanthine oxidase and urate transporter 1 as anti-hyperuricemic agents” (Bioorg Med Chem, 2017)
